Compound activity as filed in PubChem BioAssay.
Only some compounds are listed: those with a hit (about 2.1% of all), similar ones and a draw of the others.
CHRM1 agonist = human M1 muscarinic receptor agonists, primary screen, Fluo-8 calcium fluorescence, CHO-K1 cells, HTS; Muscarinic acetylcholine receptor M1 (Homo sapiens), P11229; CHO-K1 hM1, agonist mode; 0% DMSO, 100% acetylcholine EC100; activation, % at 3 µM; 360,000 tested, 0.33% active;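 active = activation above the run's mean compound activation plus 3 SD, cut at about 16% in these data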;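 also: peak over basal fluorescence ratio within a 140 s kinetic read after compound addition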
CHRM5 agonist = human M5 muscarinic receptor agonists, primary screen, CHO-K1 cells, Fluo-8 calcium fluorescence; activation, % at 3 µM; 360,000 tested, 0.19% active; Muscarinic acetylcholine receptor M5 (Homo sapiens), P08912; CHO-K1 hM5 cells; 0% DMSO wells, 100% maximal acetylcholine response;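 active = activation above the run's mean over test compounds plus 3 SD, cut at about 23% in these data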;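 also: signal is peak over basal fluorescence ratio across the kinetic read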
Target sequence (P08912 whole entry, looked up): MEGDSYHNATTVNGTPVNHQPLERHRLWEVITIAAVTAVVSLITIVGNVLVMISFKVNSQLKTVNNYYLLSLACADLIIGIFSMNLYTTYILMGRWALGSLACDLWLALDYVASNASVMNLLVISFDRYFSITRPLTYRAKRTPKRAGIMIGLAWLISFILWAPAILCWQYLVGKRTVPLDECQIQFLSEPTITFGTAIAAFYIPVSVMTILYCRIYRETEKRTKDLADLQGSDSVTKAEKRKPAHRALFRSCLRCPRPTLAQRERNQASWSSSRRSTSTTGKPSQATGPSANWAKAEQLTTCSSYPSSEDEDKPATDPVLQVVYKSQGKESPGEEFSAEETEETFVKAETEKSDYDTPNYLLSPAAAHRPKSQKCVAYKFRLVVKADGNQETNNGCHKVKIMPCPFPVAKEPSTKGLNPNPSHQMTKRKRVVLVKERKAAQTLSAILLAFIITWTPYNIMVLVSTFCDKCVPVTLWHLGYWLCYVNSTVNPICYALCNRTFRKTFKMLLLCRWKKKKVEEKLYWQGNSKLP
M1 PAM = human M1 muscarinic receptor positive allosteric modulators, primary screen, CHO-K1 cells, Fluo-8 calcium fluorescence, 1536-well | Muscarinic acetylcholine receptor M1 (Homo sapiens), P11229 | CHO-K1 hM1, ACh EC20; 0% = ACh EC20, 100% = maximal ACh | activation, % at 3 µM | 360,000 tested, 0.088% active; in the data active = activation above about 19%, passing the limit was not always enough
CHRM1 antagonist = human M1 muscarinic receptor antagonists, primary screen, CHO-K1 cells, Fluo-8 calcium fluorescence, 1536-well; 360,000 tested, 1.3% active; CHO-K1 hM1, ACh EC80 antagonist; Muscarinic acetylcholine receptor M1 (Homo sapiens), P11229; inhibition, % at 3 µM; AID 588852, 2011;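 active = percent inhibition above its own plate's cutoff, namely the mean of that plate's compound wells plus 3 SD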;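 also: peak over basal fluorescence ratio during 140 s after agonist addition; 0% = ACh EC80 plus DMSO and 100% = DMSO alone without agonist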
M5 PAM = human M5 muscarinic receptor positive allosteric modulators, primary screen, CHO-K1 cells, Fluo-8 calcium fluorescence. 360,000 tested, 0.3% active. Muscarinic acetylcholine receptor M5 (Homo sapiens), P08912. AID 624038, 2012. CHO-K1 hM5, ACh EC20 PAM; 0% = ACh EC20, 100% = ACh EC100. activation, % at 3 µM;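 active = activation above the run cutoff, the mean activation of all test compounds plus 3 SD, cut at about 18% in these data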
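Assay system – human M5 receptor in CHO-K1 cells · Read-out – % activation, ACh-normalized · Technique – Fluo-8 calcium fluorescence · Dosing – single-point, 3 µM nominal · Incubation – Fluo-8 loading 80 min at 37 °C plus 30 min room temperature · Repeats – singlicate, one well per test compound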
CHRM5 antagonist = human M5 muscarinic receptor antagonists, primary screen, CHO cells, Fluo-8 calcium fluorescence | inhibition, % at 3 µM | Muscarinic acetylcholine receptor M5 (Homo sapiens), P08912 | CHO-hM5 cells, ACh EC80 | 360,000 tested, 0.59% active;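 active = inhibition above a per-plate cutoff, the mean of that plate's test compounds plus 3 SD, cut at about 27% in these data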;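 also: 0% = acetylcholine EC80 with DMSO and 100% = DMSO without agonist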
* = called active by the depositor.

SMILES | CHRM1 agonist | CHRM5 agonist | M1 PAM | CHRM1 antagonist | M5 PAM | CHRM5 antagonist
O=[N+]([O-])c1ccc(-c2cnc(SCc3ccccc3Cl)[nH]2)cc1 | -1 | -4 | -8 | 22 | -16 | 7
CN(Cc1cccs1)c1nc(-c2cccnc2)nc2ccccc12 | -8 | -10 | -19 | 35* | -8 | 7
COc1ccccc1C1CCN(Cc2cccc([N+](=O)[O-])c2)CC1 | -8 | -20 | -22 | 35* | -10 | 8
CCc1ccccc1NC(=O)CCNS(=O)(=O)c1ccc2c(c1)CCC(=O)N2 | -3 | -3 | 7 | -7 | 3 | -2
Cc1cc(=O)oc2cc(OCC(=O)N3c4ccccc4NC(=O)C3(C)C)ccc12 | -3 | 2 | -6 | 5 | 0 | 7
COc1ccc2oc(=O)c(C(=O)C[n+]3cccc(C)c3)cc2c1 | -14 | -4 | -31 | 32* | 0 | 2
CC1CCN(S(=O)(=O)c2ccc(NC(=O)Cn3nnc(-c4ccccc4F)n3)cc2)CC1 | 1 | -3 | 5 | -4 | -22 | 31*
Cc1ccc(C(c2sc3nc(C)nn3c2O)N2CCN(c3ccccc3F)CC2)cc1 (configuration not stated) | -5 | -9 | 4 | -5 | 19* | -1
Cc1ccc(S(=O)(=O)Oc2ccc(C3C4=C(CCCC4=O)OC4=C3C(=O)CCC4)cc2)cc1 | -1 | 6 | 6 | -17 | -2 | -3
CCN1CCN(c2ccc(N3CCN(S(=O)(=O)c4cc([N+](=O)[O-])ccc4C)CC3)nn2)CC1 | -8 | -5 | -26 | 40* | 2 | 0
Cc1cc(C)c(OCCOCCN2CCNCC2)c(C)c1 | -6 | -8 | -3 | 3 | 45* | -3
O=S(=O)(c1cc(Cl)ccc1Cl)N1CCN2CCCC2C1 (configuration not stated) | -11 | -1 | -4 | -7 | -2 | -2
CC(C)CCNC(=O)CCc1nnc2ccc(N3CCC(C)CC3)nn12 | -10 | -6 | 16 | -18 | -1 | 13
Clc1cccc2sc(N3CCOCC3)nc12 | -3 | -9 | 3 | 2 | 26* | -9
COc1ccc(CNC(=O)c2cccnc2Sc2ccc(Cl)cc2)cc1 | -2 | -5 | -1 | -5 | -2 | 8
Cc1ccc(-n2nnnc2CNC(=O)c2ccc(Br)o2)cc1C | -3 | -5 | 3 | -3 | 3 | 5
CNC(=O)c1c(Cl)cnn1-c1ccccc1 | -5 | -1 | 3 | -2 | -6 | 7
COc1ccc(N2CCN(C(=O)CSc3nnc4n3C(C)(C)Cc3ccccc3-4)CC2)cc1 | -5 | -1 | 6 | -9 | -2 | 2
CCOC(=O)C1(CCOc2ccccc2)CCN(Cc2ccc(OC)c(O)c2)CC1 | -4 | -24 | -2 | -9 | -30 | 9
O=C(CN1CCOCC1)NNC(=S)Nc1ccccc1 | 0 | 9 | 12 | -12 | 29* | -2
CCOC(=O)C1CCCN(C(=S)NC2CCCC2)C1 (configuration not stated) | 51* | 8 | -19 | 3 | -7 | -1
CSc1ccccc1CNc1nc(NCC2CC2)nc2ccsc12 | 2 | 3 | -21 | 39* | -16 | 30*
COc1ccc(C(=O)N2CCN(c3nc(C4CC4)nc4sc(C)c(C)c34)CC2)cc1 | -6 | -4 | 4 | -2 | -1 | 1
CN1CCc2nc3ccc(Cl)cc3c(-c3ccccc3Cl)c2C1 | -12 | -8 | -26 | 93* | -18 | 66*
CCOC(=O)C1CCCN(C2CC(=O)N(c3cccc(C)c3)C2=O)C1 (configuration not stated) | 47* | 19 | -23 | 23 | -4 | -3
SMILES | CHRM1 agonist | CHRM5 agonist | M1 PAM | CHRM1 antagonist | M5 PAM | CHRM5 antagonist
O=C(C[n+]1cc(-c2ccc(Cl)c(Cl)c2)n2c1CCC2)N1c2ccccc2Sc2ccccc21 | -8 | -8 | -27 | 100* | -19 | 100*
CCC(=O)OCCNc1cc(Sc2nc3ccccc3s2)c2nonc2c1[N+](=O)[O-] | -1 | 6 | 5 | 5 | -1 | 7
O=[N+]([O-])c1cc(/C=N/O)ccc1Oc1cccc(Cl)c1 | -8 | -3 | -1 | -2 | 1 | 1
CCC1(c2ccc(OC)cc2)NC(=O)N(CC(=O)N2CCc3ccccc32)C1=O (configuration not stated) | 29* | 39* | -3 | 7 | -7 | 5
O=S(=O)(c1ccccc1)c1nc(-c2ccccc2)oc1N1CCCC1 | -5 | 2 | 6 | -4 | -5 | 12
Cc1cc(-c2ccc(C)c(S(=O)(=O)NCC3CCN(Cc4cccc(F)c4)CC3)c2)on1 | -2 | -4 | -15 | 20 | -12 | 4
O=C(C(=Cc1ccccc1)CN1CCCCC1)c1ccccc1 | -8 | -12 | -27 | 39* | -36 | 17
OCCCc1n[nH]c(=S)n1-c1ccccc1 | -5 | -6 | 12 | -8 | -5 | 5
Cc1ccc(C2=N/C(=C/N3CCOCC3)C(=O)O2)cc1 | -2 | 0 | 7 | -12 | 38* | -4
O=C(/C=C/c1ccco1)N(Cc1cccc(Br)c1)C1CCS(=O)(=O)C1 (configuration not stated) | -4 | -2 | 5 | -2 | -11 | 9
O=c1[nH]c(=S)[nH]c2nc(-c3cccs3)cc(C(F)(F)F)c12 | -4 | 0 | 1 | 0 | -5 | -6
CC(CCN1C(Nc2ccccc2)=NC[C@@H]1Cc1ccccc1)c1ccccc1 (some centres not stated) | -14 | -11 | -27 | 37* | -16 | 8
Cc1ccc(CNC(=O)C(=O)NCC2OCCN2S(=O)(=O)c2cccs2)cc1 (configuration not stated) | -5 | 0 | 6 | -6 | -2 | 5
CCSc1nnc(NC(=O)CC)s1 | 16* | 1 | 4 | -3 | 0 | -3
CC(=O)c1ccccc1OCCCCN1CCCCC1 | -9 | -25 | -26 | 59* | -6 | -2
COc1ccc(Cc2nnc(NC(=O)CSc3ccc(C)cc3)s2)cc1OC | 61* | 74* | 15 | -7 | -5 | -3
COc1cc(-c2n[nH]c(=S)n2/N=C/c2cccn2C)cc(OC)c1OC | 64* | 50* | -26 | 39* | -18 | 17
Cc1cnc(NC(=O)NCC2CCCC(CNC(=O)Nc3ncc(C)s3)C2)s1 (configuration not stated) | -9 | 2 | 9 | -12 | 27* | 17
CCOc1ccc(/C=C2/SC(=S)N(C(C(=O)O)c3ccccc3)C2=O)cc1OCC (configuration not stated) | -4 | -2 | 11 | -6 | 4 | -5
